Source: ChEMBL document CHEMBL3272249, “Esters of N-tert-butylarterenol. Long-acting new bronchodilators with reduced cardiac effects” (J Med Chem, 1976)

Tests used:
[1] = tested on: Canis familiaris; assay: Bronchodilator activity in dog assessed as time of inhibition of carbachol or histamine-induced bronchoconstriction at 530 to 1060 mg/kg, it relative to control; type: functional, Canis lupus familiaris; settings: dose mg/kg 530-1060; route endotracheal
Method in brief: (§1)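 Anesthetized dogs with an airway cannula and a nonbreathing valve. Bronchoconstriction was induced by iv carbachol (2–4 μg/kg) or histamine diphosphate (20–50 μg/kg) and read as change in airway pressure by transducer. Each compound was tested against both agonists in different dogs, and the results were combined and averaged. Effect is % inhibition of control constriction, with at least three dogs per dose. Drugs were dissolved fresh in distilled water, diluted in saline and kept on ice.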

[2] = tested on: Canis familiaris; assay: Bronchodilator activity in dog assessed as degree of inhibition of carbachol or histamine-induced bronchoconstriction at 530 to 1060 mg/kg, it relative to control; type: functional, Canis lupus familiaris; settings: dose mg/kg 530-1060; route endotracheal
Method in brief: (§2)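 Anesthetized dogs, trachea cannulated with a nonbreathing valve. Bronchoconstriction induced by iv carbachol (2–4 μg/kg) or histamine diphosphate (20–50 μg/kg) in separate animals, and airway pressure recorded by transducer. Drug stocks were made fresh in distilled water, diluted in saline and kept on ice. Read-out was percent inhibition of control constriction, averaged over at least three dogs per dose at the higher dose. Carbachol and histamine data were combined.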

[3] = tested on: Canis familiaris; assay: Cardiotoxicity in spontaneously respiring dog assessed as degree of increase in heart rate at 25 to 50 mg/kg, iv relative to control; type: toxicity, organism-based, Canis lupus familiaris; parameters: dose 25-50 mg/kg, route intravenous; settings: in vivo
Method in brief: (§3)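 Anesthetized, spontaneously respiring dogs. Heart rate was taken from a lead II EKG, and blood pressure from the right femoral artery by transducer. The increase in heart rate (beats/min) was scored on a graded scale with more than 4 dogs per dose, and its duration was recorded. Drugs were dissolved fresh in distilled water, diluted in physiological saline and kept on ice.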

[4] = tested on: Canis familiaris; assay: Cardiotoxicity in spontaneously respiring dog assessed as degree of increase in heart rate at 520 to 1040 mg/kg, it relative to control; type: toxicity, organism-based, Canis lupus familiaris; parameters: dose 520-1040 mg/kg, route endotracheal; settings: in vivo, inhaled_or_intranasal; method in brief: as §3
[5] = tested on: Canis familiaris; assay: Cardiotoxicity in spontaneously respiring dog assessed as time of increase in heart rate at 25 to 50 mg/kg, iv relative to control; type: toxicity, organism-based, Canis lupus familiaris; parameters: dose 25-50 mg/kg, route intravenous; settings: in vivo; method in brief: as §3
[6] = tested on: Canis familiaris; assay: Cardiotoxicity in spontaneously respiring dog assessed as time of increase in heart rate at 520 to 1040 mg/kg, it relative to control; type: toxicity, organism-based, Canis lupus familiaris; parameters: dose 520-1040 mg/kg, route endotracheal; settings: in vivo, inhaled_or_intranasal
Method in brief: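 Anesthetized, spontaneously respiring dogs. Heart rate monitored by lead II EKG, with blood pressure taken from the right femoral artery by pressure transducer and recorded on a polygraph. Drug stocks made fresh in distilled water, diluted in physiological saline and kept on ice. Dosing was iv, id or it as listed. The duration of the heart-rate increase was recorded in h, with more than 4 dogs per dose.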

[7] = tested on: Canis familiaris; assay: Bronchodilator activity in dog assessed as time of inhibition of carbachol or histamine-induced bronchoconstriction at 25 to 50 mg/kg, iv relative to control; type: functional, Canis lupus familiaris; settings: dose mg/kg 25-50
Method in brief: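 Dog airway model: anesthetized, cannulated via a nonbreathing valve, with airway pressure changes recorded after iv carbachol (2–4 μg/kg) or histamine diphosphate (20–50 μg/kg) challenge, each agonist in different animals. Compounds were given iv, intraduodenally or intratracheally from fresh aqueous stocks diluted in saline. Duration (h) of inhibition of induced bronchoconstriction was followed, and the two agonist datasets were pooled.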

[8] = tested on: Canis familiaris; assay: Bronchodilator activity in dog assessed as time of inhibition of carbachol or histamine-induced bronchoconstriction at 520 to 1040 mg/kg, it relative to control; type: functional, Canis lupus familiaris; settings: dose mg/kg 520-1040; route endotracheal; method in brief: as §1
[9] = tested on: Canis familiaris; assay: Bronchodilator activity in dog assessed as degree of inhibition of carbachol or histamine-induced bronchoconstriction at 25 to 50 mg/kg, iv relative to control; type: functional, Canis lupus familiaris; settings: dose mg/kg 25-50; method in brief: as §2
[10] = tested on: Canis familiaris; assay: Bronchodilator activity in dog assessed as degree of inhibition of carbachol or histamine-induced bronchoconstriction at 520 to 1040 mg/kg, it relative to control; type: functional, Canis lupus familiaris; settings: dose mg/kg 520-1040; route endotracheal; method in brief: as §2

| SMILES | Time [1] | inhibition (INH) [2] | Activity [3] | Activity [4] | Time [5] | Time [6] | Time [7] | Time [8] | inhibition (INH) [9] | inhibition (INH) [10] |
| --- | --- | --- | --- | --- | --- | --- | --- | --- | --- | --- |
| Cc1ccc(CC(=O)Oc2ccc([C@@H](O)CNC(C)(C)C)cc2OC(=O)Cc2ccc(C)cc2)cc1.Cl | 2 h | 40% |  |  |  |  |  |  |  |  |
| CC(=O)Oc1cc([C@@H](O)CNC(C)(C)C)ccc1OC(=O)c1ccc(C)cc1.CS(=O)(=O)O |  |  | 40% | 5% | < 0.5 h | < 1 h | <1 h | >1 h | >70% | >70% |
